The nature of test [1]: Growth inhibition effect against ovarian tumor IGROV-ET cells. It is filed as functional, Homo sapiens. The essentials: (§1)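 SRB colorimetric growth assay. Cells seeded at 5 × 10^3 per well in RPMI, attached 18 h in drug-free medium, then sample added (dissolved in DMSO/H₂O 3:7) for 48-72 h. Fixed with cold 50% TCA, 60 min, 4 °C; stained with 0.4% SRB in 1% acetic acid, 10 min RT; bound dye solubilized in Tris, OD 490 nm. GI50 from 100 × [(T − T0)/(C − T0)] = 50.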

Test [2] is described as follows: Growth inhibition effect against colon LOVO cells. The class given is functional, Homo sapiens. Summed up: as §1
Test [3] in a line: Growth inhibition effect against prostate tumor IGROV cells. It is filed as functional, Homo sapiens. The essentials:
as §1

A short description of test [4]: Growth inhibition effect against […] HT-29 cells. It is filed as functional, Homo sapiens. Summed up: as §1
The nature of test [5]: Growth inhibition effect against pancreas PANC-1 cells. The class given is functional, Homo sapiens. Summed up:
as §1

Test [6] in a line: Growth inhibition effect against ovarian tumor SK-BR-3 cells. The class given is functional, Homo sapiens. The essentials:
as §1

The nature of test [7]: Growth inhibition effect against prostate tumor SKOV-3 cells. The class given is functional, Homo sapiens, SK-OV-3. Summed up: as §1
Test [8] can be described thus: Growth inhibition effect against prostate tumor DU-145 cells. The class given is functional, Homo sapiens. The essentials:
as §1

Test [9] is described as follows: Growth inhibition effect against melanoma MEL-28 cells. It is filed as functional, Homo sapiens. Summed up: as §1
A further test relates to K562. The test is described as follows: Growth inhibition effect against leukemia […] cells. It is filed as functional, Homo sapiens. The essentials:
as §1

A short description of test [10]: Growth inhibition effect against prostate tumor LN-caP cells. The class given is functional, Homo sapiens. Summed up:
as §1

Test [11] in a line: Growth inhibition effect against NSCL A-549 cells. The class given is functional, Homo sapiens. Summed up:
as §1

Test [12] is described as follows: Growth inhibition effect against colon LOVO-DOX cells. The class given is functional, Homo sapiens. The essentials:
as §1

From ChEMBL document CHEMBL1145949, “Constrained derivatives of stylostatin 1. 1. Synthesis and biological evaluation as potential anticancer agents” (2003) come the findings set out here.

The GI50 is the concentration at which growth is held to half of that of the control. Low values mean greater sensitivity of the cells, high ones lower sensitivity of the cells. As for `CC[C@H](C)[C@@H]1NC(=O)[C@H](C)NC(=O)[C@H](CC(C)C)N2C[C@@H](O)[C@@H](O)[C@H](NC(=O)[C@H](CC(N)=O)NC(=O)[C@H](Cc3ccccc3)NC(=O)[C@@H]3CCCN3C1=O)C2=O`, the GI50 was 4.97 µM in test [1] (Homo sapiens, IGROV-ET); 8.83 µM in [2] (Homo sapiens, LoVo); 3.33 µM in test [3] (Homo sapiens, IGROV); 9.31 µM in [4] (Homo sapiens, HT-29); 5.1 µM in [5] (Homo sapiens, PANC-1); 3.86 µM in test [6] (Homo sapiens, SK-BR-3). Moreover, the GI50 in test [7] (Homo sapiens, SK-OV-3) amounted to 4.99 µM; in test [8] (Homo sapiens, DU-145), 10.6 µM; in test [9] (Homo sapiens, SK-MEL-28), 6.69 µM; in the test with K562 (Homo sapiens, K562), 3.59 µM; in [10] (Homo sapiens, LNCaP), 3.49 µM; in test [11] (Homo sapiens, A549) it was 5.2 µM. The GI50 in [12] (Homo sapiens, LOVO-DOX) stood at 8.84 µM.
For `CC[C@H](C)[C@@H]1NC(=O)[C@H](C)NC(=O)[C@H](CC(C)C)NC(=O)[C@H](CO)NC(=O)[C@H](CC(N)=O)NC(=O)[C@H](Cc2ccccc2)NC(=O)[C@@H]2CCCN2C1=O` (stereo in doubt; 2) [STYLOSTATIN 1], the GI50 in [1] stood at 4.29 µM; in [2], 11.5 µM; in test [3] it was 3.35 µM; in test [4] it was 7.13 µM; in [5] it was 4.97 µM; in test [6] it was 4.16 µM. Moreover, the GI50 in test [7] turned out to be 3.77 µM; in test [8] it was 8.44 µM; in [9], 4.64 µM; in the test with K562, 3.42 µM; in [10], 2.44 µM; in [11], 4.28 µM. This compound displayed a GI50 in [12] of 8.52 µM.
As to `CC[C@H](C)[C@@H]1NC(=O)[C@H](C)NC(=O)[C@H](CC(C)C)NC(=O)[C@H](CO)NC(=O)[C@H](CC(N)=O)NC(=O)[C@H](Cc2ccccc2)NC(=O)[C@@H]2CCCN2C1=O` (stereo in doubt) [STYLOSTATIN 1], the GI50 came to 3.3 µM in test [1] (Homo sapiens, IGROV-ET); 4.55 µM in test [2]; 2.58 µM in [3] (Homo sapiens, IGROV); 6.85 µM in [4] (Homo sapiens, HT-29); 5.03 µM in test [5] (Homo sapiens, PANC-1); 4.39 µM in test [6] (Homo sapiens, SK-BR-3). For the same compound, the GI50 in [7] came to 304 µM; in test [8] it was 3.55 µM; in test [9] (Homo sapiens, SK-MEL-28), 3.06 µM; in the test with K562 (Homo sapiens, K562), 1.94 µM; in [10] (Homo sapiens, LNCaP), 2.6 µM; in [11] (Homo sapiens, A549), 3.46 µM. Also, the GI50 in test [12] (Homo sapiens, LOVO-DOX) amounted to 6.77 µM.
